Our source for the IC50, EC50 and cholesterol efflux values is ChEMBL document CHEMBL1153146, “Novel potent apoA-I peptide mimetics that stimulate cholesterol efflux and pre-beta particle formation in vitro” (Bioorg Med Chem Lett, 2010).

Series [1] in a line: Toxicity in human RBC assessed as hemolysis. The series is classed as cell-based, Erythrocyte. Conditions: red blood cells (RBC); call rule not given here. In a few lines:
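Red blood cell lysis assay; cytotoxicity reported as IC50 in µM.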

For series [2], the system named is RAW264.7. Briefly: Cytotoxicity against mouse RAW264.7 cells after 24 hrs by MTT assay. The series is classed as cell-based. Conditions: RAW264.7, 24 h. In a few lines:
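RAW macrophage cytotoxicity examined at peptide concentrations up to 160 µM.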

Series [3] concerns RAW264.7. Briefly: Induction of [3H]cholesterol efflux in mouse RAW264.7 cells after 24 hrs by scintillation counting. Format: functional, cell-based. Conditions: for pEC50: Mus musculus, RAW264.7, read-out: EC50; for EC50: raw264.7. In a few lines: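 Cholesterol efflux from RAW macrophages; EC50 reported in µM as the mean of three experiments.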
Series [4] concerns RAW264.7. Briefly: Induction of [3H]cholesterol efflux in mouse RAW264.7 cells at 30 uM after 24 hrs by scintillation counting. The series is classed as functional, cell-based.

pEC50, pIC50: −log10 of the molar value. Starred links: 1 amine or outer side, 2 acyl side, 3 side chain; linkers in the order of their positions; H or OH if unused. Positions of bridges follow the written chain, without caps; N, C: chain ends. Non-standard residues stand in square brackets, D forms with d. Residues, ends and D or L forms follow the SMILES beside them. X1 = O=C([C@@H](CCCCC=[*:3])N[*:1])[*:2]; X2 = O=C([C@H](CCCCCC=[*:3])N[*:1])[*:2]; Gla = N[C@@H](CC(C(=O)O)C(=O)O)C(=O)O; Aib = CC(C)(N)C(=O)O Where only a bound is given, the exact number is not on record here.

Turning to `CC(C)C[C@H](NC(=O)[C@H](C)NC(=O)[C@H](CCC(=O)O)NC(=O)[C@H](CC(C)C)NC(=O)[C@H]1CCC/C=C\CCC[C@@H](NC(=O)[C@H](CCC(=O)O)NC(=O)[C@H](CCCNC(=N)N)NC(=O)[C@H](Cc2ccccc2)NC(=O)[C@H](CCC(=O)O)NC(=O)[C@H](CC(=O)O)NC(=O)[C@H](CC(C)C)NC(=O)[C@@H](NC(=O)[C@@H]2CCCN2)C(C)C)C(=O)N[C@@H](CC(C)C)C(=O)N[C@@H](CC(N)=O)C(=O)N[C@@H](CCC(=O)O)C(=O)N1)C(=O)N[C@@H](CCCCN)C(=O)N[C@@H](CCC(N)=O)C(=O)N[C@@H](CCCCN)C(=O)N[C@@H](CC(C)C)C(=O)N[C@@H](CCCCN)C(=O)O`, the negative logarithm of the IC50 (pIC50) in series [1] and in series [2] was less than 3.80 in each case. Moreover, the pEC50 in series [3] is 5.00.

As to `CC(C)C[C@H](NC(=O)[C@H](CCCCN)NC(=O)[C@H](CCC(N)=O)NC(=O)[C@H](CCCCN)NC(=O)[C@H](CC(C)C)NC(=O)C(C)(C)NC(=O)[C@H](CCC(=O)O)NC(=O)[C@H](CC(C)C)NC(=O)C(C)(C)NC(=O)[C@H](CCC(=O)O)NC(=O)[C@H](CC(N)=O)NC(=O)[C@H](CC(C)C)NC(=O)[C@H](CCCCN)NC(=O)[C@H](CCC(=O)O)NC(=O)[C@H](CCCNC(=N)N)NC(=O)[C@H](Cc1ccccc1)NC(=O)[C@H](CCC(=O)O)NC(=O)[C@H](CC(=O)O)NC(=O)[C@H](CC(C)C)NC(=O)[C@@H](NC(=O)[C@@H]1CCCN1)C(C)C)C(=O)N[C@@H](CCCCN)C(=O)O` (H-PVLDEFREKLNE[Aib]LE[Aib]LKQKLK-OH), the negative logarithm of the IC50 (pIC50) in series [1] and in series [2] was less than 3.80 throughout. In series [3], the negative logarithm of the EC50 (pEC50) was 4.64.

For the compound `C=CCCC[C@@H](NC(=O)[C@H](CCC(=O)O)NC(=O)[C@H](CC(N)=O)NC(=O)[C@H](CC(C)C)NC(=O)[C@@H](CCCC=C)NC(=O)[C@H](CCC(=O)O)NC(=O)[C@H](CCCNC(=N)N)NC(=O)[C@H](Cc1ccccc1)NC(=O)[C@H](CCC(=O)O)NC(=O)[C@H](CC(=O)O)NC(=O)[C@H](CC(C)C)NC(=O)[C@@H](NC(=O)[C@@H]1CCCN1)C(C)C)C(=O)N[C@@H](CC(C)C)C(=O)N[C@@H](CCC(=O)O)C(=O)N[C@@H](C)C(=O)N[C@@H](CC(C)C)C(=O)N[C@@H](CCCCN)C(=O)N[C@@H](CCC(N)=O)C(=O)N[C@@H](CCCCN)C(=O)N[C@@H](CC(C)C)C(=O)N[C@@H](CCCCN)C(=O)O`, the negative-log IC50 (pIC50) in series [1] and in series [2] was less than 3.80 each time. For the same compound, the pEC50 in series [3] was 4.34.

In the case of `CC.CC(C)C[C@H](NC(=O)[C@H](C)NC(=O)[C@H](CCC(=O)O)NC(=O)[C@H](CC(C)C)NC(=O)[C@@H]1CCCCC/C=C\CCCC[C@@H](NC(=O)[C@H](CCC(=O)O)NC(=O)[C@H](CC(=O)O)NC(=O)[C@H](CC(C)C)NC(=O)[C@@H](NC(=O)[C@@H]2CCCN2)C(C)C)C(=O)N[C@@H](CCCNC(=N)N)C(=O)N[C@@H](CCC(=O)O)C(=O)N[C@@H](CCCCN)C(=O)N[C@@H](CC(C)C)C(=O)N[C@@H](CC(N)=O)C(=O)N[C@@H](CCC(=O)O)C(=O)N1)C(=O)N[C@@H](CCCCN)C(=O)N[C@@H](CCC(N)=O)C(=O)N[C@@H](CCCCN)C(=O)N[C@@H](CC(C)C)C(=O)N[C@@H](CCCCN)C(=O)O` (H-PVLDE[X1]REKLNE[X2]LEALKQKLK-OH; staple (Z) 6-13), the pIC50 in series [1] and in series [2] was less than 3.80 in each case. Also, in series [3], the pEC50 is 5.70.

H-PVLDEFREKLNEELEALKQKLK-OH: the pIC50 in series [1] is 4.40; in series [2], less than 3.80. Besides, the EC50 result in series [3] is “Not Active”.

As to `C=CCCC[C@H](NC(=O)[C@H](CCC(=O)O)NC(=O)[C@H](CC(N)=O)NC(=O)[C@H](CC(C)C)NC(=O)[C@H](CCCC=C)NC(=O)[C@H](CCC(=O)O)NC(=O)[C@H](CCCNC(=N)N)NC(=O)[C@H](Cc1ccccc1)NC(=O)[C@H](CCC(=O)O)NC(=O)[C@H](CC(=O)O)NC(=O)[C@H](CC(C)C)NC(=O)[C@@H](NC(=O)[C@@H]1CCCN1)C(C)C)C(=O)N[C@@H](CC(C)C)C(=O)N[C@@H](CCC(=O)O)C(=O)N[C@@H](C)C(=O)N[C@@H](CC(C)C)C(=O)N[C@@H](CCCCN)C(=O)N[C@@H](CCC(N)=O)C(=O)N[C@@H](CCCCN)C(=O)N[C@@H](CC(C)C)C(=O)N[C@@H](CCCCN)C(=O)O`, the pIC50 in series [1] and in series [2] was less than 3.80 in each case. Further, the cholesterol efflux in series [4] came out at 7%.

For the compound `CC(C)C[C@H](NC(=O)[C@H](C)NC(=O)[C@H](CCC(=O)O)NC(=O)[C@H](CC(N)=O)NC(=O)[C@H](CC(C)C)NC(=O)[C@H](CCCCN)NC(=O)[C@H](CCC(=O)O)NC(=O)[C@H](CCCNC(=N)N)NC(=O)[C@H](Cc1ccccc1)NC(=O)[C@H](CCC(=O)O)NC(=O)[C@H](CC(=O)O)NC(=O)[C@H](CC(C)C)NC(=O)[C@@H](NC(=O)[C@@H]1CCCN1)C(C)C)C(=O)N[C@@H](CC(C(=O)O)C(=O)O)C(=O)N[C@@H](C)C(=O)N[C@@H](CC(C)C)C(=O)N[C@@H](CCCCN)C(=O)N[C@@H](CCC(N)=O)C(=O)N[C@@H](CCCCN)C(=O)N[C@@H](CC(C)C)C(=O)N[C@@H](CCCCN)C(=O)O` (H-PVLDEFREKLNEAL[Gla]ALKQKLK-OH), the pIC50 is 4.12 in series [1] and less than 3.80 in series [2]. In addition, the pEC50 in series [3] is 3.63.

On to `CC(C)C[C@H](NC(=O)[C@H](C)NC(=O)[C@H](CC(C(=O)O)C(=O)O)NC(=O)[C@H](CC(C)C)NC(=O)C(C)(C)NC(=O)[C@H](CCC(=O)O)NC(=O)[C@H](CC(N)=O)NC(=O)[C@H](CC(C)C)NC(=O)[C@H](CCCCN)NC(=O)[C@H](CCC(=O)O)NC(=O)[C@H](CCCNC(=N)N)NC(=O)[C@H](Cc1ccccc1)NC(=O)[C@H](CCC(=O)O)NC(=O)[C@H](CC(=O)O)NC(=O)[C@H](CC(C)C)NC(=O)[C@@H](NC(=O)[C@@H]1CCCN1)C(C)C)C(=O)N[C@@H](CCCCN)C(=O)N[C@@H](CCC(N)=O)C(=O)N[C@@H](CCCCN)C(=O)N[C@@H](CC(C)C)C(=O)N[C@@H](CCCCN)C(=O)O` (H-PVLDEFREKLNE[Aib]L[Gla]ALKQKLK-OH), for which the pIC50 in series [1] was 4.12; in series [2] it was less than 3.80. The negative-log EC50 (pEC50) in series [3] was 4.39.

Regarding `CC(C)C[C@H](NC(=O)[C@H](C)NC(=O)[C@H](CCC(=O)O)NC(=O)[C@H](CC(N)=O)NC(=O)[C@H](CC(C)C)NC(=O)[C@H](CCCCN)NC(=O)[C@H](CC(C(=O)O)C(=O)O)NC(=O)[C@H](CCCNC(=N)N)NC(=O)[C@H](Cc1ccccc1)NC(=O)[C@H](CCC(=O)O)NC(=O)[C@H](CC(=O)O)NC(=O)[C@H](CC(C)C)NC(=O)[C@@H](NC(=O)[C@@H]1CCCN1)C(C)C)C(=O)N[C@@H](CCC(=O)O)C(=O)N[C@@H](C)C(=O)N[C@@H](CC(C)C)C(=O)N[C@@H](CCCCN)C(=O)N[C@@H](CCC(N)=O)C(=O)N[C@@H](CCCCN)C(=O)N[C@@H](CC(C)C)C(=O)N[C@@H](CCCCN)C(=O)O` (H-PVLDEFR[Gla]KLNEALEALKQKLK-OH), the pIC50 in series [1] is 4.40; in series [2], less than 3.80. The pEC50 in series [3] is 3.85.

In the case of `C=CCCCCC[C@H](NC(=O)[C@H](CCC(=O)O)NC(=O)[C@H](CC(=O)O)NC(=O)[C@H](CC(C)C)NC(=O)[C@@H](NC(=O)[C@@H]1CCCN1)C(C)C)C(=O)N[C@@H](CCCNC(=N)N)C(=O)N[C@@H](CCC(=O)O)C(=O)N[C@@H](CCCCN)C(=O)N[C@@H](CC(C)C)C(=O)N[C@@H](CC(N)=O)C(=O)N[C@H](CCC(=O)O)C(=O)N[C@@H](CCCCC=C)C(=O)N[C@H](CC(C)C)C(=O)N[C@H](CCC(=O)O)C(=O)N[C@H](C)C(=O)N[C@H](CC(C)C)C(=O)N[C@H](CCCCN)C(=O)N[C@H](CCC(N)=O)C(=O)N[C@H](CCCCN)C(=O)N[C@H](CC(C)C)C(=O)N[C@H](CCCCN)C(=O)O`, the pIC50 in series [1] and in series [2] was less than 3.80 in each case. The negative logarithm of the EC50 (pEC50) in series [3] is 5.89.

Regarding `CC(C)C[C@H](NC(=O)[C@H](C)NC(=O)[C@H](CCC(=O)O)NC(=O)[C@H](CC(C)C)NC(=O)[C@@H]1CCC/C=C\CCC[C@@H](NC(=O)[C@H](CCC(=O)O)NC(=O)[C@H](CCCNC(=N)N)NC(=O)[C@H](Cc2ccccc2)NC(=O)[C@H](CCC(=O)O)NC(=O)[C@H](CC(=O)O)NC(=O)[C@H](CC(C)C)NC(=O)[C@@H](NC(=O)[C@@H]2CCCN2)C(C)C)C(=O)N[C@@H](CC(C)C)C(=O)N[C@@H](CC(N)=O)C(=O)N[C@@H](CCC(=O)O)C(=O)N1)C(=O)N[C@@H](CCCCN)C(=O)N[C@@H](CCC(N)=O)C(=O)N[C@@H](CCCCN)C(=O)N[C@@H](CC(C)C)C(=O)N[C@@H](CCCCN)C(=O)O`, the pIC50 in series [1] and in series [2] was less than 3.80 throughout. Also, in series [3], the EC50 entry was “Not Active”.

For the compound `CC(C)C[C@H](NC(=O)[C@H](C)NC(=O)[C@H](CCC(=O)O)NC(=O)[C@H](CC(C)C)NC(=O)C(C)(C)NC(=O)[C@H](CCC(=O)O)NC(=O)[C@H](CC(N)=O)NC(=O)[C@H](CC(C)C)NC(=O)[C@H](CCCCN)NC(=O)[C@H](CC(C(=O)O)C(=O)O)NC(=O)[C@H](CCCNC(=N)N)NC(=O)[C@H](Cc1ccccc1)NC(=O)[C@H](CCC(=O)O)NC(=O)[C@H](CC(=O)O)NC(=O)[C@H](CC(C)C)NC(=O)[C@@H](NC(=O)[C@@H]1CCCN1)C(C)C)C(=O)N[C@@H](CCCCN)C(=O)N[C@@H](CCC(N)=O)C(=O)N[C@@H](CCCCN)C(=O)N[C@@H](CC(C)C)C(=O)N[C@@H](CCCCN)C(=O)O` (H-PVLDEFR[Gla]KLNE[Aib]LEALKQKLK-OH), the pIC50 in series [1] was 4.12; in series [2] it was less than 3.80. Further, in series [3], the pEC50 was 4.36.

Usually pIC50 stands for −log10 of the IC50, conventionally taken in molar units. The pEC50 is the EC50 on a negative log10 scale, so that one unit is a factor of ten.
